Assay results reported in ChEMBL document CHEMBL2413060, “Synthesis, biological evaluation and molecular docking studies of some pyrimidine derivatives” (2013).
Values after ≈ are worked out from the molar mass of the structure shown.

Columns and labels:
Type in all cases: functional
Staphylococcus aureus [1] = test: Antibacterial activity against Staphylococcus aureus ATCC 6538P assessed as diameter of inhibition zone at 1 mg/ml after 24 hrs by cup diffusion method (reference value: 15 mm); settings: read-out: DIZ
NCI/ADR-RES = test: Cytotoxicity against human NCI/ADR-RES cells assessed as growth inhibition at 10 uM; settings: read-out: GI
Method in brief: (§1)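 Single-dose screen on human tumour cell lines. Growth of treated cells is expressed as percent of untreated growth, plotted as a mean graph, and reported as percent growth inhibition.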

Pseudomonas aeruginosa [2] = test: Antibacterial activity against Pseudomonas aeruginosa ATCC 9027 assessed as diameter of inhibition zone at 1 mg/ml after 24 hrs by cup diffusion method (reference value: 16 mm); settings: ATCC 9027, 24 h, read-out: DIZ
Candida albicans [3] = test: Antifungal activity against Candida albicans ATCC 2091 assessed as diameter of inhibition zone at 1 mg/ml after 48 hrs by cup diffusion method (reference value: 22 mm); settings: ATCC 2091, 48 h, read-out: DIZ
Shigella flexneri [4] = test: Antibacterial activity against Shigella flexneri ATCC 15391 assessed as diameter of inhibition zone at 1 mg/ml after 24 hrs by cup diffusion method (reference value: 17 mm); settings: ATCC 15391, 24 h, read-out: DIZ
Staphylococcus aureus [5] = test: Antibacterial activity against Staphylococcus aureus ATCC 6538P after 24 hrs by two-fold serial dilution method
Method in brief: (§2)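 Two-fold serial broth dilution in sterile nutrient broth at 500, 250, 125, 62.5, 31.25, 15.63, 7.82 and 3.91 µg/ml, with dimethylformamide ≤2.5%. Organisms were pre-grown 24 h in broth, and 0.1 ml inoculum was added per 5 ml tube. Tubes were incubated at 37°C, 24 h for bacteria and 48 h for fungi. MIC was taken as the lowest concentration giving no turbidity.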

Staphylococcus aureus [6] = test: Antibacterial activity against Staphylococcus aureus ATCC 6538P after 24 hrs by two-fold serial dilution method relative to ampicillin
HCC 2998 = test: Cytotoxicity against human HCC2998 cells assessed as growth inhibition at 10 uM; settings: read-out: GI
Malme-3M = test: Cytotoxicity against human MALME-3M cells assessed as growth inhibition at 10 uM; settings: read-out: GI
UO-31 = test: Cytotoxicity against human UO31 cells assessed as growth inhibition at 10 uM; settings: read-out: GI
Method in brief: (§3)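 Single-dose screen in a sixty-cell human tumour line panel; percent growth of treated cells relative to untreated was read and reported as percentage growth inhibition, shown as a mean graph. Compounds meeting the threshold inhibition criteria went on to five-dose testing.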

NCI-H322M = test: Cytotoxicity against human NCI-H322M cells assessed as growth inhibition at 10 uM; settings: read-out: GI; method in brief: as §1
PC-3 = test: Cytotoxicity against human PC3 cells assessed as growth inhibition at 10 uM; settings: read-out: GI; method in brief: as §1
SK-MEL-28 = test: Cytotoxicity against human SK-MEL-28 cells assessed as growth inhibition at 10 uM; settings: read-out: GI; method in brief: as §1
OVCAR-3 = test: Cytotoxicity against human OVCAR3 cells assessed as growth inhibition at 10 uM; settings: read-out: GI; method in brief: as §1
TK-10 = test: Cytotoxicity against human TK10 cells assessed as growth inhibition at 10 uM; settings: read-out: GI; method in brief: as §3
SK-MEL-2 = test: Cytotoxicity against human SK-MEL-2 cells assessed as growth inhibition at 10 uM; settings: read-out: GI; method in brief: as §1
HCT-116 = test: Cytotoxicity against human HCT116 cells assessed as growth inhibition at 10 uM; settings: read-out: GI
Hs-578T = test: Cytotoxicity against human Hs578T cells assessed as growth inhibition at 10 uM; settings: read-out: GI
UACC-257 = test: Cytotoxicity against human UACC257 cells assessed as growth inhibition at 10 uM; settings: read-out: GI; method in brief: as §3
CAKI-1 = test: Cytotoxicity against human Caki1 cells assessed as growth inhibition at 10 uM; settings: read-out: GI
T47D = test: Cytotoxicity against human T47D cells assessed as growth inhibition at 10 uM; settings: read-out: GI; method in brief: as §1
Candida albicans [7] = test: Antifungal activity against Candida albicans ATCC 2091 after 48 hrs by two-fold serial dilution method relative to clotrimazole
SK-OV-3 = test: Cytotoxicity against human SKOV3 cells assessed as growth inhibition at 10 uM; settings: read-out: GI; method in brief: as §1
SF-295 = test: Cytotoxicity against human SF295 cells assessed as growth inhibition at 10 uM; settings: read-out: GI; method in brief: as §1
SF-539 = test: Cytotoxicity against human SF539 cells assessed as growth inhibition at 10 uM; settings: read-out: GI; method in brief: as §1
M14 = test: Cytotoxicity against human M14 cells assessed as growth inhibition at 10 uM; settings: read-out: GI
HOP-92 = test: Cytotoxicity against human HOP92 cells assessed as growth inhibition at 10 uM; settings: read-out: GI
SNB-75 = test: Cytotoxicity against human SNB75 cells assessed as growth inhibition at 10 uM; settings: read-out: GI; method in brief: as §1
786-0 = test: Cytotoxicity against human 786-0 cells assessed as growth inhibition at 10 uM; settings: read-out: GI
SN12C = test: Cytotoxicity against human SN12C cells assessed as growth inhibition at 10 uM; settings: read-out: GI; method in brief: as §1
ACHN = test: Cytotoxicity against human ACHN cells assessed as growth inhibition at 10 uM; settings: read-out: GI
MDA-MB-435 = test: Cytotoxicity against human MDA-MB-435 cells assessed as growth inhibition at 10 uM; settings: read-out: GI; method in brief: as §1
IGROV-1 = test: Cytotoxicity against human IGROV1 cells assessed as growth inhibition at 10 uM; settings: read-out: GI
Candida albicans [8] = test: Antifungal activity against Candida albicans ATCC 2091 after 48 hrs by two-fold serial dilution method; settings: ATCC 2091, 48 h; method in brief: as §2
HOP-62 = test: Cytotoxicity against human HOP62 cells assessed as growth inhibition at 10 uM; settings: read-out: GI
NCI-H460 = test: Cytotoxicity against human NCI-H460 cells assessed as growth inhibition at 10 uM; settings: read-out: GI; method in brief: as §1
MCF7 = test: Cytotoxicity against human MCF7 cells assessed as growth inhibition at 10 uM; settings: read-out: GI; method in brief: as §1
BT-549 = test: Cytotoxicity against human BT549 cells assessed as growth inhibition at 10 uM; settings: read-out: GI
OVCAR-8 = test: Cytotoxicity against human OVCAR8 cells assessed as growth inhibition at 10 uM; settings: read-out: GI; method in brief: as §1
A498 = test: Cytotoxicity against human A498 cells assessed as growth inhibition at 10 uM; settings: read-out: GI
UACC-62 = test: Cytotoxicity against human UACC62 cells assessed as growth inhibition at 10 uM; settings: read-out: GI; method in brief: as §3
[9] = Cytotoxicity against human EKVX cells assessed as growth inhibition at 10 uM; settings: read-out: GI
Pseudomonas aeruginosa [10] = test: Antibacterial activity against Pseudomonas aeruginosa ATCC 9027 after 24 hrs by two-fold serial dilution method relative to ofloxacin
SR = test: Cytotoxicity against human SR cells assessed as growth inhibition at 10 uM; settings: read-out: GI; method in brief: as §1
RPMI-8226 = test: Cytotoxicity against human RPMI8226 cells assessed as growth inhibition at 10 uM; settings: read-out: GI; method in brief: as §1
Shigella flexneri [11] = test: Antibacterial activity against Shigella flexneri ATCC 15391 after 24 hrs by two-fold serial dilution method relative to ofloxacin
CCRF-CEM = test: Cytotoxicity against human CCRF-CEM cells assessed as growth inhibition at 10 uM; settings: read-out: GI
Shigella flexneri [12] = test: Antibacterial activity against Shigella flexneri ATCC 15391 after 24 hrs by two-fold serial dilution method; settings: ATCC 15391, 24 h; method in brief: as §2
NCI-H522 = test: Cytotoxicity against human NCI-H522 cells assessed as growth inhibition at 10 uM; settings: read-out: GI; method in brief: as §1
RXF 393 = test: Cytotoxicity against human RXF393 cells assessed as growth inhibition at 10 uM; settings: read-out: GI; method in brief: as §1
K562 = test: Cytotoxicity against human K562 cells assessed as growth inhibition at 10 uM; settings: read-out: GI

Compound | zone of inhibition at 1000 µg/mL (Staphylococcus aureus [1]) [mm] | inhibition of growth at 10 µM (NCI/ADR-RES) [%] | zone of inhibition at 1000 µg/mL (Pseudomonas aeruginosa [2]) [mm] | zone of inhibition at 1000 µg/mL (Candida albicans [3]) [mm] | zone of inhibition at 1000 µg/mL (Shigella flexneri [4]) [mm] | inhibition of growth at 10 µM (HCC 2998) [%] | inhibition of growth at 10 µM (Malme-3M) [%] | inhibition of growth at 10 µM (PC-3) [%] | inhibition of growth at 10 µM (TK-10) [%] | inhibition of growth at 10 µM (SK-MEL-2) [%] | inhibition of growth at 10 µM (CAKI-1) [%] | inhibition of growth at 10 µM (T47D) [%] | inhibition of growth at 10 µM (SK-OV-3) [%] | inhibition of growth at 10 µM (SF-295) [%] | inhibition of growth at 10 µM (M14) [%] | inhibition of growth at 10 µM (HOP-92) [%] | inhibition of growth at 10 µM (SNB-75) [%] | inhibition of growth at 10 µM (IGROV-1) [%] | inhibition of growth at 10 µM (HOP-62) [%] | inhibition of growth at 10 µM (NCI-H460) [%] | other results
CSc1nc(-c2ccco2)c(C#N)c(=O)n1C | 19 | 48.8 | 17 | 22 | 17 | 98.4 |  |  |  |  |  |  |  |  |  |  |  |  |  |  | MIC (Staphylococcus aureus [5]): 125 mg/L (≈ 506 µM); Activity (Staphylococcus aureus [6]): 50%
N#Cc1c(-c2ccccc2)nc(SCC(O)CN2CCOCC2)nc1N1CCOCC1 (stereo not given) | 15 |  | 16 | 24 | 18 |  | 76.9 | 43.5 | 59.2 | 92.7 | 62.6 | 74 | 58.9 | 56.4 | 40.1 | 69.3 | 105 | 130 | 52 | 66 | inhibition of growth at 10 µM (UO-31): 58.3%; inhibition of growth at 10 µM (NCI-H322M): 47.7%; inhibition of growth at 10 µM (SK-MEL-28): 40.1%; inhibition of growth at 10 µM (OVCAR-3): 64.6%; inhibition of growth at 10 µM (HCT-116): 42.5%; inhibition of growth at 10 µM (Hs-578T): 93.8%; inhibition of growth at 10 µM (UACC-257): 82.9%; Activity (Candida albicans [7]): 60%; inhibition of growth at 10 µM (SF-539): 43.4%; inhibition of growth at 10 µM (786-0): 61.9%; inhibition of growth at 10 µM (SN12C): 42.2%; inhibition of growth at 10 µM (ACHN): 45.6%; inhibition of growth at 10 µM (MDA-MB-435): 47%; MIC (Candida albicans [8]): 125 mg/L (≈ 283 µM); inhibition of growth at 10 µM (MCF7): 95%; inhibition of growth at 10 µM (BT-549): 70.5%; inhibition of growth at 10 µM (OVCAR-8): 66.6%; inhibition of growth at 10 µM (A498): 103%; inhibition of growth at 10 µM (UACC-62): 57.1%
N#Cc1c(N2CCOCC2)nc(=S)[nH]c1-c1ccco1 | 15 | 59.8 | 16 | 22 | 22 | 121 | 97.8 | 57.4 | 52.9 | 63 | 41.8 | 81.1 | 45 | 52.6 | 60.2 | 112 | 84.1 | 79.3 | 64.2 | 49.9 | inhibition of growth at 10 µM [9]: 51.2%; Activity (Pseudomonas aeruginosa [10]): 60%; inhibition of growth at 10 µM (SR): 82.2%; inhibition of growth at 10 µM (RPMI-8226): 57%; Activity (Shigella flexneri [11]): 60%; inhibition of growth at 10 µM (CCRF-CEM): 50.4%; MIC (Shigella flexneri [12]): 125 mg/L (≈ 434 µM); inhibition of growth at 10 µM (MCF7): 73.3%; inhibition of growth at 10 µM (NCI-H522): 50.4%; inhibition of growth at 10 µM (A498): 101%; inhibition of growth at 10 µM (UACC-62): 56.7%
Cn1c(N2CCOCC2)nc(-c2ccc([N+](=O)[O-])cc2)c(C#N)c1=O | 15 |  | 16 | 22 | 17 |  |  |  |  |  |  |  |  |  |  | 44.3 |  | 40.1 |  |  | inhibition of growth at 10 µM (RPMI-8226): 39.7%; inhibition of growth at 10 µM (RXF 393): 47.7%; inhibition of growth at 10 µM (K562): 41.8%
